Legend:
Assay type in all cases: cell-based
Parameters in all cases: scale not given: the % may be the effect or the level left
H4 [1] = assay: Cytotoxicity against human H4 cells expressing wild type betaAPP695 assessed as decrease in cell protein at 10 uM after 24 hrs; conditions: h4, 24 h
Summary of the method: (§1)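 Serum-starved H4βAPP695wt cells are treated for 24 h with drug in DMSO (0.02% DMSO vehicle control). Total Aβ in conditioned medium is measured by sandwich ELISA with 6E10 capture and 4G8 detection, normalized to lysate protein by BCA. Cytotoxicity is read as total cell protein. Quadruplicate wells in 1-4 independent experiments give the % decrease versus vehicle.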

H4 [2] = assay: Induction of alpha-secretase-mediated reduction in amyloid beta secretion in human H4 cells expressing wild type betaAPP695 at 10 uM after 24 hrs […] relative to control; summary of the method: as §1
H4 [3] = assay: Cytotoxicity against human H4 cells expressing wild type betaAPP695 assessed as decrease in cell protein at 30 uM after 24 hrs; conditions: h4, 24 h; summary of the method: as §1
H4 [4] = assay: Induction of alpha-secretase-mediated reduction in amyloid beta secretion in human H4 cells expressing wild type betaAPP695 at 30 uM after 24 hrs […] relative to control; summary of the method: as §1

SMILES	Activity (H4 [1])	Activity (H4 [2])	Activity (H4 [3])	Activity (H4 [4])
COc1cccc(C[S+]([O-])CCNC(=O)c2c(Cl)cccc2Cl)c1 (stereo not drawn)	1.6%	-13.6%	9.2%	-15.8%
O=C(NCCSCc1cccc(NC(=O)C2CC2)c1)c1c(Cl)cccc1Cl	3%	-21.4%	3.2%	-2%
O=C(NCCSCc1cccc(Br)c1)c1c(Cl)cccc1Cl	12.3%	75%	38.6%	90.1%
O=C(NCCCCNC(=O)c1c(Cl)cccc1Cl)c1c(Cl)cccc1Cl	–	4%	–	–
COc1cccc(CSCCNC(=O)c2c([N+](=O)[O-])cccc2[N+](=O)[O-])c1	3.7%	-14.1%	-3.8%	-2.8%
O=C(NCCSCc1cccc([N+](=O)[O-])c1)c1c(Cl)cccc1Cl	7.5%	58.5%	24.6%	72.5%
O=C(NCCSCc1cccc(Cl)c1)c1ccccc1Cl	–	4.7%	–	–
O=C(NCCSCc1cccc(Cl)c1)c1c([N+](=O)[O-])cccc1[N+](=O)[O-]	0.1%	28.8%	17.8%	52.9%
O=C(NCCS(=O)(=O)Cc1cccc(Cl)c1)c1c(Cl)cccc1Cl	-2.2%	8.9%	-3.8%	9.3%
COc1cccc(CSCCNC(=O)c2c(OC)cccc2OC)c1	0.5%	6.2%	3.9%	-0.6%
O=C(NCCSCc1cccc(Cl)c1)c1ccc(F)cc1	–	6.4%	–	–
Clc1cccc(CSCCNCc2c(Cl)cccc2Cl)c1	-3.6%	45.2%	6.6%	45.6%
CN(C)CCNC(=O)c1c(Cl)cccc1Cl	–	6.6%	–	–
CN(C)CCCNC(=O)c1c(Cl)cccc1Cl	–	15.8%	–	–
O=C(NC1CC1)c1cccc(CSCCNC(=O)c2c(Cl)cccc2Cl)c1	0%	1.9%	-1%	11%
CCN(CC)CCCNC(=O)c1c(Cl)cccc1Cl	–	5.1%	–	–
O=C(NCCSCc1ccc(F)cc1)c1c(F)cccc1Cl	–	27.3%	–	–
Cc1cccc(C)c1C(=O)NCCSCc1cccc(Cl)c1	0.9%	29.5%	-9.4%	51.6%
CC(C)(CNC(=O)c1c(Cl)cccc1Cl)SCc1ccc(F)cc1	–	37%	–	–
O=C(NCCSCc1cccc(Cl)c1)c1c(F)cccc1F	5.1%	4.9%	8.1%	21.6%
O=C(NCCSCc1cccc(Cl)c1)c1c(C(F)(F)F)cccc1C(F)(F)F	-4.2%	6.2%	-0.4%	13.5%
N#Cc1c(Cl)cccc1CSCCNC(=O)c1c(Cl)cccc1Cl	3.5%	48.7%	1.3%	52.3%
O=C(NCCSCc1cccc(F)c1)c1c(F)cccc1F	0.1%	-16.8%	1.8%	-15.5%

SMILES	Activity (H4 [1])	Activity (H4 [2])	Activity (H4 [3])	Activity (H4 [4])
O=C(NCCSCc1ccc(Cl)c(Cl)c1)c1ccc(Cl)cc1Cl	–	4.3%	–	–
N=C(NO)c1cccc(CSCCNC(=O)c2c(Cl)cccc2Cl)c1	9.2%	–	5.9%	–
O=C(NCCSCc1cccc(Br)c1)c1c(Br)cccc1Br	9.8%	78.6%	23.9%	87.3%
Nc1cccc(CSCCNC(=O)c2c(Cl)cccc2Cl)c1	15.3%	0.1%	13.1%	17%
COc1cccc(CSCCNC(=O)c2c(Cl)cccc2OC)c1	1.9%	-2.9%	9.3%	-4.7%
O=Cc1cccc(CSCCNC(=O)c2c(Cl)cccc2Cl)c1	1.5%	19.9%	-2.1%	36.4%
O=C(NCC[S+]([O-])Cc1cccc(Cl)c1)c1c(Cl)cccc1Cl (stereo not drawn)	-4.9%	4%	7.3%	-16.5%
O=C(O)c1cccc(CSCCNC(=O)c2c(Cl)cccc2Cl)c1	7.1%	-11.4%	3.2%	-3.8%
O=C(NCCSc1ccccc1)c1ccccc1Cl	–	-4.4%	–	–
O=C(NCCSCc1ccc(O)cc1)c1c(Cl)cccc1Cl	8.7%	13.1%	4.4%	56.7%
NC(=O)c1cccc(CSCCNC(=O)c2c(Cl)cccc2Cl)c1	-2.8%	6.2%	-8.6%	32.3%
O=C(NCCSCc1ccc(Cl)c(Cl)c1)c1ccccc1Cl	–	0.7%	–	–
N/C(=N\O)c1cccc(CSCCNC(=O)c2c(Cl)cccc2Cl)c1	–	-1.5%	–	1.6%
NC(=O)c1c(Cl)cccc1CSCCNC(=O)c1c(Cl)cccc1Cl	2.5%	44.7%	-5.6%	49.7%
O=C(Cc1c(Cl)cccc1Cl)NCCSCc1cccc(Cl)c1	-1.3%	6.7%	-0.7%	13.5%
O=C(NCCOCc1cccc(Cl)c1)c1c(Cl)cccc1Cl	-9.9%	10.5%	4.2%	-5.1%
O=C(NCCOCc1ccccc1)c1ccccc1Cl	–	10.3%	–	–
O=C(NCCSCc1cccc(O)c1O)c1c(Cl)cccc1Cl	-4.8%	-4.3%	14%	33.1%
O=C(NCCSCc1ccccc1Cl)c1ccccc1Cl	–	4%	–	–
O=C(NCc1ccccc1)c1c(F)cccc1Cl	–	3.8%	–	–
O=C(NCCSCc1cccc(C(F)(F)F)c1)c1c(Cl)cccc1Cl	19%	73.9%	47.8%	93.4%
O=C(NCCNC(=O)c1ccccc1F)c1ccccc1F	–	0.2%	–	–
COc1ccc(CSCCNC(=O)c2c(Cl)cccc2Cl)cc1	6.7%	1.6%	12.7%	1.1%

SMILES	Activity (H4 [1])	Activity (H4 [2])	Activity (H4 [3])	Activity (H4 [4])
O=C(CSCc1c(F)cccc1Cl)NCc1ccccc1Cl	–	47.8%	–	–
COc1cc(CSCCNC(=O)c2c(Cl)cccc2Cl)cc(OC)c1	2%	47.9%	-8.7%	80.4%
O=C(NCCSCc1ccccc1)c1ccccc1	0.7%	-5.7%	-4.1%	5.5%
O=C(NCCSCc1ccc(Cl)cc1Cl)c1ccc(Cl)cc1Cl	–	39.8%	–	–
CCOC(=O)c1cccc(CSCCNC(=O)c2c(Cl)cccc2Cl)c1	5.8%	3%	5.4%	10.1%
COCCCNC(=O)c1c(Cl)cccc1Cl	–	6.9%	–	–
O=C(NCCS(=O)(=O)Cc1cccc(O)c1)c1c(Cl)cccc1Cl	7.7%	-10.1%	4.4%	9.6%
O=C(NCCSCc1cccc(F)c1)c1c(Cl)cccc1Cl	2.6%	10.2%	3.7%	36.1%
O=C(NCCS(=O)(=O)Cc1ccc(F)cc1)c1c(F)cccc1Cl	–	39.2%	–	–
O=C(NCCSCc1cccc(Cl)c1)c1ccccc1	2.4%	0.3%	-4.5%	10.7%
O=C(NCCSCc1ccc(Cl)cc1)c1c(Cl)cccc1Cl	-6.4%	21.8%	3%	36.5%
COc1cccc(OC)c1C(=O)NCCSCc1cccc(Cl)c1	7.1%	-13.1%	-0.6%	11.2%
O=C(NCCNC(=O)c1c(Cl)cccc1Cl)c1c(Cl)cccc1Cl	–	7.6%	–	–
O=C(NCC[S+]([O-])Cc1cccc(O)c1)c1c(Cl)cccc1Cl (stereo not drawn)	2.8%	-23.7%	4.4%	15.9%
O=C(NCCSCc1cccc(OCCOCCO)c1)c1c(Cl)cccc1Cl	-7.3%	17.4%	6.1%	24.3%
O=C(NCCSCc1cccc(O)c1)c1c(O)cccc1O	10.5%	-22.5%	14.3%	-25.2%
O=C(NCCCCNC(=O)c1ccccc1Br)c1ccccc1Br	–	7.9%	–	–
N#Cc1cccc(CSCCNC(=O)c2c(Cl)cccc2Cl)c1	-4.8%	20%	4.3%	38.7%
COc1cccc(CS(=O)(=O)CCNC(=O)c2c(Cl)cccc2Cl)c1	1.2%	5.3%	8.9%	4.9%
O=C(NCCSCc1cc(O)cc(O)c1)c1c(Cl)cccc1Cl	-0.4%	3.1%	-0.7%	17.2%
O=C(NCCSCc1cccc(Cl)c1)c1c(Br)cccc1Br	6.7%	74.2%	20.8%	83.4%
O=C(NCCSCc1ccc(Cl)cc1)c1ccccc1Cl	–	-12%	–	–
Oc1c(Cl)cc(Cl)cc1/C=N/CCSCc1ccccc1Cl	–	5.3%	–	–
